# From ChEMBL document CHEMBL3132830, “Discovery of a Potent Anti-tumor Agent through Regioselective Mono-N-acylation of 7H-Pyrrolo[3,2-f]quinazoline-1,3-diamine” (Medchemcomm, 2013)
# Active and inactive are the calls of the source. The calls are words filed in the database; no cut-off is given here.
# Columns and labels:
# MDA-MB-468 = assay: Growth inhibition of human MDA-MB-468 cells after 72 hrs by MTT assay; assay type: functional; conditions: MDA-MB-468, 72 h
# How it was run: (§1)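 MTT assay in triple-negative breast cancer cells; 72 h continuous compound exposure; top concentration tested 100 μM. GI50 is the concentration giving 50% growth inhibition over 72 h. Values are mean ± SD of at least two independent experiments, each run in duplicate.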
# MDA-MB-231 = assay: Growth inhibition of human MDA-MB-231 cells after 72 hrs by MTT assay; assay type: functional; conditions: MDA-MB-231, 72 h; how it was run: as §1
# HMEC [1] = assay: Toxicity against HMEC at 0.1 uM after 72hrs by MTT assay; assay type: cell-based; conditions: human
# How it was run: (§2)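 Normal human mammary epithelial cells (HMEC) exposed to compound continuously for 72 h; toxicity read at concentrations from 0.1 μM up to 10 μM.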
# HEK-293T = assay: Inhibition of CREB binding protein (unknown origin) expressed in HEK293T cells assessed as reduction in CREB-mediated gene transcription up to 10 uM by CREB reporter gene assay; assay type: cell-based; conditions: Homo sapiens
# How it was run: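 CREB-mediated gene transcription measured with a CREB reporter assay in HEK 293T cells; compound tested at concentrations up to 10 μM.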
# [2] = target: T1, Dihydrofolate reductase (Homo sapiens) (UniProt P00374); assay: Inhibition of human DHFR up to 10 uM
# T1 sequence (whole entry): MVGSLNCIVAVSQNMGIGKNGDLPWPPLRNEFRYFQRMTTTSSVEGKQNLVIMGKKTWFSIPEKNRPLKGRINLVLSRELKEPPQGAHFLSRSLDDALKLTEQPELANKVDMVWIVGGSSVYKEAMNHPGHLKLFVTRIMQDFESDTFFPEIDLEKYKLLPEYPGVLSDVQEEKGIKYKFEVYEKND
# HMEC [3] = assay: Toxicity against HMEC at 10 uM after 24 hrs by MTT assay; assay type: cell-based; conditions: human
# How it was run: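 HMEC given a 24 h drug treatment; toxicity assessed at concentrations up to 10 μM.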
# HMEC [4] = assay: Toxicity against HMEC at 10 uM after 72 hrs by MTT assay; assay type: cell-based; conditions: human; how it was run: as §2
# HMEC [5] = assay: Toxicity against HMEC up to 5 uM after 72 hrs by MTT assay; assay type: cell-based; conditions: human; how it was run: as §2
Structure (SMILES),GI50 (MDA-MB-468),GI50 (MDA-MB-231),also measured
CC(=O)Nc1nc(N)c2c(ccc3[nH]ccc32)n1,53.5 µM,27.2 µM,–
CCC(=O)Nc1nc(N)nc2ccc3[nH]ccc3c12,20.3 µM,18.7 µM,–
CC(C)C(=O)Nc1nc(N)nc2ccc3[nH]ccc3c12,> 100 µM,> 100 µM,–
CCCC(=O)Nc1nc(N)nc2ccc3[nH]ccc3c12,26.3 µM,26.9 µM,–
CC(=O)Nc1nc(N)nc2ccc3[nH]ccc3c12,56.5 µM,32.6 µM,–
CCCC(=O)Nc1nc(N)c2c(ccc3[nH]ccc32)n1,27.4 µM,25.5 µM,–
CCC(=O)Nc1nc(N)c2c(ccc3[nH]ccc32)n1,24.4 µM,21.4 µM,–
COc1cccc2c1C(=O)c1c(O)c3c(c(O)c1C2=O)C[C@@](O)(C(=O)CO)C[C@@H]3O[C@H]1C[C@H](N)[C@H](O)[C@H](C)O1 [DOXORUBICIN],0.085 µM,0.15 µM,Activity (HMEC [1]): Toxic
CC(C)(C)[Si](C)(C)OCCCCC(=O)Nc1nc(N)nc2ccc3[nH]ccc3c12,11.1 µM,15.6 µM,–
Nc1nc(NC(=O)c2ccc3ccccc3c2)c2c(ccc3[nH]ccc32)n1,8.91 µM,8.46 µM,–
Nc1nc(NC(=O)c2ccc3ccccc3c2)nc2ccc3[nH]ccc3c12,0.44 µM,1.6 µM,inhibition (HEK-293T): inactive; inhibition [2]: inactive; Activity (HMEC [3]): Non-toxic; Activity (HMEC [4]): Toxic; Activity (HMEC [5]): Non-toxic
CC(C)(C)[Si](C)(C)OCCCCC(=O)Nc1nc(N)c2c(ccc3[nH]ccc32)n1,2.24 µM,2.43 µM,–
CC(C)C(=O)Nc1nc(N)c2c(ccc3[nH]ccc32)n1,29.8 µM,39.7 µM,–
CC(=O)Nc1nc(NC(C)=O)c2c(ccc3[nH]ccc32)n1,> 100 µM,> 100 µM,–
Nc1nc(N)c2c(ccc3[nH]ccc32)n1,3.34 µM,4.13 µM,–
